The test system of experiment [1] is Rattus norvegicus. In words: Inhibition of dermal RPAR in rats following p.o. administration; Not significant. Format: functional. A digest of the protocol: (§1)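 Male Sprague-Dawley rats (140-160 g, n=6/group), fasted 18 h, given iv BSA 0.15% w/v with 0.4% Evans Blue in saline, then test agent orally in 0.2% methylcellulose about 1 h later (three dose levels, vehicle controls). Anti-BSA rabbit γ-globulin injected intradermally 30 min post-dose; lesions excised at 4 h, dye-outlined diameters measured, percent inhibition of lesion area versus control; 40% inhibition dose by least-squares regression.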

The species entered for experiment [2] is Rattus norvegicus. Put plainly: animal or person. Format: functional. The settings on record: po.
Experiment [3] deals with Rattus norvegicus. In words: Inhibition of dermal RPAR in rats following p.o. administration. The class given is functional. In outline:
as §1

The species named for experiment [4] is Rattus norvegicus. Put plainly: Reduction in leukocyte numbers in rat pleural carrageenan test. The class given is functional. A digest of the protocol: (§2)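 Fasted male Sprague-Dawley rats (160-200 g, 8-10/group) dosed orally at four levels in 0.2% methylcellulose, or vehicle, 30 min before intrapleural carrageenin (125 μg in 0.2 mL saline); no iv BSA. Killed 4 h later; pleural exudate volume and white cells measured by phenol red dye dilution, inhibition calculated against vehicle controls.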

Experiment [5] is filed under the species Rattus norvegicus. In words: Reduction in leukocyte numbers in rat pleural RPAR exudate. The class given is functional. In outline: (§3)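 Fasted male Sprague-Dawley rats (160-200 g, 8-10/group) received BSA 3 mg/kg iv, then 1 h later intrapleural rabbit anti-BSA γ-globulin (0.2 mL); oral compound (four doses, 0.2% methylcellulose) or vehicle 30 min before. At 4 h, exudate volume and white cell count by phenol red dye dilution; percent inhibition versus control mean; ED50 by least-squares regression.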

The species named for experiment [6] is Rattus norvegicus. In words: Reduction in exudate volume in rat pleural RPAR test. The class given is functional. A digest of the protocol:
as §3

The species named for experiment [7] is Rattus norvegicus. In words: Reduction in exudate volume in rat pleural carrageenan test. The class given is functional. In outline: as §2
The species entered for experiment [8] is Rattus norvegicus. Put plainly: (§4) Reduction in leukocyte numbers in rat pleural RPAR exudate; Nonactive. Format: functional, organism-based. In outline:
as §3

Experiment [9] is filed under the species Rattus norvegicus. The description is as §4. Format: functional, organism-based. In outline: as §3
The source holds these as a separate data set.

The species entered for experiment [10] is Rattus norvegicus. In words: Reduction in exudate volume in rat pleural RPAR test; Nonactive. Format: functional, organism-based. In outline: as §3
Experiment [11] concerns Rattus norvegicus. Put plainly: Percent inhibition of rat dermal RPAR following 350 umol/kg p.o. administration. Format: functional. The settings on record: po. A digest of the protocol: as §1

The structures appear in SMILES notation. Calls of active or inactive are those of the source. No cut-off for these calls is given here.

Here are results for 53 compounds from ChEMBL document CHEMBL1122325, “2-[(Phenylthio)methyl]pyridine derivatives: new antiinflammatory agents” (1983).

Take `c1ccc(CSc2nc3ccccc3s2)nc1`: the ED40 entry in experiment [1] was “inactive”. As for `CC(C)(C)c1ccc(SCc2ccccn2)cc1`, in experiment [2], the inhibition in vivo at 350 µmol/kg turned out to be 34%. In the case of `Cc1ccc(O)c(CSc2ccc(Br)cc2)n1`, in [1], the ED40 entry was “inactive”. `c1ccc(CSc2nc3ccccc3o2)nc1` yielded an inhibition in vivo at 350 µmol/kg in experiment [2] of 26%.

Turning to `Brc1ccc(SCc2cccc(CSc3ccc(Br)cc3)n2)cc1`, the ED40 entry in experiment [1] was “inactive”. Regarding `Cl.O=S(=O)(Cc1ccccn1)c1ccc(Br)cc1`, in experiment [3], the ED40 stood at 192 µM/kg. Same read-out and setting: with `Brc1ccccc1SCc1ccccn1.Cl` the figure was 282 µM/kg. As to `Oc1ccc(SCc2ccccn2)cc1`, in [1], the ED40 result was “inactive”. `Cl.c1ccc(CSc2ncccn2)nc1` registered an ED40 in experiment [3] of 283 µM/kg. Compound `Cc1cccc(CSc2ccc(Br)cc2)n1` showed an inhibition in vivo at 350 µmol/kg in [2] of 28%. On the same count and under the same terms, with `c1ccc(CSC2CCCCC2)nc1` the figure was 21%; with `Brc1ccc(CSc2ccccn2)cc1`, 36%. Turning to `Cl.O=[N+]([O-])c1ccc(SCc2ccccn2)cc1`, the ED40 in experiment [3] was 233 µM/kg. The compound `Cl.Clc1ccccc1SCc1ccccn1` registered an ED40 in experiment [3] of 300 µM/kg. The compound `CN1CCCCC1CSc1ccc(Br)cc1.Cl` (stereo unspecified) registered an ED40 in experiment [3] of 159 µM/kg. On to `C[C@]12CCC(=O)C=C1CC[C@@H]1[C@@H]2[C@@H](O)C[C@@]2(C)[C@H]1CC[C@]2(O)C(=O)CO` [HYDROCORTISONE], for which the ED50 in experiment [4] came to 25 µmol/kg; in [5], 50 µmol/kg; in experiment [6], 38 µmol/kg; in experiment [7] it was 33 µmol/kg. In [3], the ED40 was 33 µM/kg. For `Cl.Fc1ccc(SCc2ccccn2)cc1`, the values for the ED50 in experiment [5] and in [6] were 129 µmol/kg and 137 µmol/kg, respectively. The compound further gave an ED40 in experiment [3] of 159 µM/kg.

In [3], `Cl.[O-][S+](Cc1ccccn1)c1ccc(Br)cc1` (stereo unspecified) showed an ED40 of 216 µM/kg. In experiment [2], `Cc1cccnc1CSc1ccc(Br)cc1` showed an inhibition in vivo at 350 µmol/kg of 25%. In [2], `Brc1ccc(SCc2ccncc2)cc1` returned an inhibition in vivo at 350 µmol/kg of 26%. Turning to `COc1ccc2c(c1)c(CC(=O)O)c(C)n2C(=O)c1ccc(Cl)cc1` [INDOMETHACIN], the ED40 result in experiment [1] is “inactive”. In addition, the ED50 result in experiment [8], in experiment [9] and in experiment [10] was “inactive” throughout. Further, the ED50 in experiment [7] was 3 µmol/kg.

For the compound `Brc1ccc(SCc2cc(-c3ccccc3)ccn2)cc1`, the ED40 entry in [1] was “inactive”. `Clc1ccc(Cc2ccccn2)cc1` registered an inhibition in vivo at 350 µmol/kg in experiment [2] of 35%. The compound `Brc1ccc(SCC2CCCCN2)cc1` (stereo unspecified) came in with an ED40 in [3] of 430 µM/kg.

On to `Brc1ccc(SCc2cccnc2)cc1`, for which, in experiment [2], the inhibition in vivo at 350 µmol/kg came out at 23%. For `Cl.c1ccc(SCc2ccccn2)cc1`, the ED50 was found to be 252 µmol/kg in [5] and 172 µmol/kg in experiment [6]. The same compound registered an ED40 in experiment [3] of 101 µM/kg. `Nc1ccc(SCc2ccccn2)cc1`: in [2], the inhibition in vivo at 350 µmol/kg is 25%. For `Cc1ccc(SCc2ccccn2)cc1`, in experiment [1], the ED40 result was “inactive”.

`Brc1ccc(SCc2ccccn2)cc1.Cl`: the 50% effective dose (ED50) in [4] worked out at 215 µmol/kg; in experiment [5], 73 µmol/kg; in experiment [6] it was 82 µmol/kg; in [7], 142 µmol/kg. Also, in experiment [3], the ED40 worked out at 151 µM/kg. With `Brc1ccc(CSCc2ccccn2)cc1`, the inhibition in vivo at 350 µmol/kg in [2] was 31%. The compound `Brc1ccc(Sc2ccccn2)cc1.Cl` came in with an ED40 in [3] of 369 µM/kg.

`COc1ccc(SCc2ccccn2)cc1.Cl` returned an Inhibition in experiment [1] of 23%. In the case of `Cc1cc(C(C)(C)C)ccc1SCc1ccccn1`, in experiment [2], the inhibition in vivo at 350 µmol/kg was 30%. As to `Cl.FC(F)(F)c1cccc(SCc2ccccn2)c1`, the ED40 in experiment [3] is 307 µM/kg. For `CC(Sc1ccc(Br)cc1)c1ccccn1.Cl` (stereo unspecified), the ED40 in [3] turned out to be 212 µM/kg. For `Clc1cccc(CSc2ccc(Br)cc2)n1`, the ED40 entry in [1] was “inactive”. Same read-out and setting: for `Brc1ccc(SCCc2ccccn2)cc1` the value was “inactive”.

In experiment [2], `CC(=O)Nc1ccc(SCc2ccccn2)cc1` had an inhibition in vivo at 350 µmol/kg of 30%.

In [3], `Cl.[O-][n+]1ccccc1CSc1ccc(Br)cc1` yielded an ED40 of 148 µM/kg.

Take `Brc1ccc(NCc2ccccn2)cc1`: the ED40 result in experiment [1] was “inactive”. In turn, `COc1cccnc1CSc1ccc(Br)cc1` showed an inhibition in vivo at 350 µmol/kg in [11] of 26%. On to `COc1cccc(SCc2ccccn2)c1.Cl`, for which the ED40 in experiment [3] is 273 µM/kg. `Clc1ccc(OCc2ccccn2)cc1` showed an inhibition in vivo at 350 µmol/kg in experiment [2] of 39%. Compound `Cl.Cl.c1ccc(CSc2ccncc2)nc1` gave an ED40 in experiment [3] of 149 µM/kg. The same measure, in the same setting: with `Cl.Clc1cccc(SCc2ccccn2)c1` the figure was 223 µM/kg. `Cl.Clc1ccc(SCc2ccccn2)cc1`: the ED50 in experiment [5] stood at 162 µmol/kg; in experiment [6] it was 154 µmol/kg. This compound also had an ED40 in experiment [3] of 186 µM/kg. Consider `Oc1cccnc1CSc1ccc(Br)cc1`, for which, in [1], the ED40 entry was “inactive”.

`Cl.Clc1ccc(SCc2ccccn2)cc1Cl` had an ED40 in experiment [3] of 402 µM/kg. Take `Cc1ccc(CSc2ccc(Br)cc2)nc1`: the ED40 result in experiment [1] is “inactive”. On to `c1ccc(CCc2ccccn2)cc1`, for which, in experiment [2], the inhibition in vivo at 350 µmol/kg amounted to 36%. In turn, `Cl.Oc1nc(SCc2ccccn2)nc2ccccc12` came in with an ED40 in experiment [3] of 177 µM/kg. For `C[n+]1ccccc1CSc1ccc(Br)cc1`, the inhibition in vivo at 350 µmol/kg in [2] was 22%. Take `Clc1ccnc(CSc2ccc(Br)cc2)c1`: in experiment [1], the ED40 result was “inactive”.

As usually defined, the inhibition in vivo is the drop in the measured response relative to a control, in per cent. Read a low inhibition in vivo as a weak effect. The ED50 is the dose at which the effect has come halfway, by size or by number of responders. The Inhibition is the change of the read-out against control, counted positive when it falls. High values mean a response far below the control, low ones a response near the control.
